# MT stabilizer: microtubule stabilizers in HeLa cells | HeLa tubulin immunostaining HCS, 24 h; share of cells brighter than vehicle mean+2SD | % tubulin-high responders, % at 10 µM | 200,000 tested, 0.83% active;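 active = plate Z-score above 3 for both tubulin-high and condensed-nucleus cell shares, with cell loss under 80%, at 10 µM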;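 also: anti alpha tubulin signal scored within the nucleus-defined area of each cell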
# BaF3 parental: parental Ba/F3 viability inhibition as JAK2V617F counter-screen | CellTiter-Glo ATP luminescence | inhibition, % at 5.6 µM | 220,000 tested, 1.1% active;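 active = inhibition above a per-campaign cutoff, the mean inhibition of all tested compounds plus 3 SD, cut at about 27% in these data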;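 also: 0% = DMSO wells and 100% = JAK Inhibitor I control wells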
# APP 5UTR inh: APP translation inhibition. AID 1285. inhibition, % at 2 µM. SH-SY5Y APP 5'UTR-luciferase reporter, luminescence. 190,000 tested, 0.82% active;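 active = inhibition above a set limit, derived from the sample mean plus 3 SD, cut at about 45% in these data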
# IEC-6 cytotox: kills IEC-6 intestinal cells in KLF5 counter-screen. 290,000 tested, 0.78% active. inhibition, % at 5 µM. IEC-6 cytotoxicity, luminescence viability. AID 1825; in the data active = inhibition above about 22%;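 also: 0% = plate median of test compound wells and 100% = cytotoxic reference compound wells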
# b-catenin transl: alters nuclear translocation of beta-catenin in HeLa cells. immunofluorescence imaging. nuclear translocation activity, % at 5 µM. 190,000 tested, 0.3% active;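 active = nuclear translocation activity above 50% at 5 µM, with a well cell count of 50 or more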;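 also: per-cell ratio of nuclear to cytoplasmic median beta-catenin stain intensity; plate controls were DMSO negative control for no effect and GSK-3 inhibitor IX positive control for full effect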
#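 Test system: human HeLa cell line; Doses: 5 µM primary, 0.02–20 µM confirmation; Incubation: 24 h compound exposure, 37°C; Detection: beta-catenin immunofluorescence imaging with DAPI; Read-out: beta-catenin nuclear/cytoplasmic ratio, % activation.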
# Ba/F3 V617F tox: lowers viability of Ba/F3 cells expressing EpoR and JAK2V617F; ATP luminescence; inhibition, % at 5.6 µM; 220,000 tested, 1.1% active;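 active = inhibition above the campaign mean plus 3 SD over all tested compounds, cut at about 24% in these data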;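 also: cytokine-independent growth of Ba/F3 cells driven by EpoR plus mutant JAK2; 0% = DMSO-treated cells and 100% = JAK inhibitor I control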
# The depositor's hits bear a star; . = not tested or not shown; ! = repeats disagree. Rows were chosen to be rich in hits. Some 2.2% of all compounds tested hit in one or more screens of this group.
SMILES,MT stabilizer,BaF3 parental,APP 5UTR inh,IEC-6 cytotox,b-catenin transl,Ba/F3 V617F tox
COC(=O)Nc1nc2ccc(-c3n[nH]c(=O)c4ccccc34)cc2[nH]1,4,3,55*,-4,6,-3
O=C(Oc1ccccc1C(=O)Nc1ccccc1)c1ccccc1Br,3,5,58*,8,-2,0
CC1CC(C)CN(CCCNS(=O)(=O)c2ccc3c(c2)CCN3C(=O)C2CC2)C1 (centres undefined),.,.,.,0,.,.
CC(=O)OCCCCCCCCCCC[N+]1(C)CCCCC1,2,51*,-19,-4,0,25*
S=C(NCCc1ccccc1)Nc1cccc2cnccc12,4,42*,-6,11,0,17
Cc1cc(Nc2nc3ccccc3nc2Cl)n(-c2ccccc2)n1,12*,6,19,3,.,-1
COc1ccc(OC)c(Nc2ncnc3c2cnn3-c2cccc(C)c2)c1,35*,3,16,15,1,0
CC1=CC(C)C2(COC(c3ccc[n+](C)c3)OC2)C(C)C1 (centres undefined),2,72*,-2,3,-2,65*
O=S(Cc1ccc(Cl)cc1)CC(O)(c1ccccc1)c1ccccc1 (centres undefined),33*,4,4,4,-1,-2
COCCNC(=O)c1cc(-c2ccccn2)nc2ccc(S(=O)(=O)N3CCC(C)CC3)cc12,.,.,.,1,.,.
CC(C)(C)c1ccc(-c2nc(C=O)c3ccccn23)cc1,2,3,-4,5,1,0
O=C1c2cccc3c([N+](=O)[O-])ccc(c23)C(=O)N1CCc1ccccn1,.,-1,.,1,2,-1
CC1=C(C(=O)Nc2cccc(F)c2)C(c2ccsc2)C2=C(CC(C)(C)CC2=O)N1 (centres undefined),12*,49*,60*,67*,76*,81*
CCO[C@@H]1OC(C(=O)NCc2ccccc2)=C[C@H](c2ccc(C(F)(F)F)cc2)[C@H]1CCCO,3,3,-16,4,-2,-2
CCCC[n+]1c2ccccc2cc2ccccc21,.,.,.,-5,.,.
O=C(Cc1csc(Nc2nc(=S)[nH]c3ccccc23)n1)N1CCN(c2cccc(Cl)c2)CC1,14,7,7,6,-2,3
COc1cccc2sc(Nc3nc(-c4ccncc4)cs3)nc12,23*,83*,94*,54*,55*,85*
C/C(=N\NC(=O)COc1ccccc1[N+](=O)[O-])c1cccc(NC(=O)c2ccncc2)c1,.,.,.,-4,.,.
O=C(CSc1nnc(NC(=O)c2cccc(Cl)c2)s1)NCC1CCCO1 (centres undefined),.,.,.,-4,.,.
COc1ccc(CN2C(=O)CSC2c2ccccn2)cc1 (centres undefined),.,-1,.,-3,0,-3
CCOC(=O)COc1cccc2c(=O)n(CC(=O)NCc3ccc4c(c3)OCO4)ccc12,19*,1,-17,1,64*,-3
CCOc1ccc(-c2cc(C(=O)NN)[nH]n2)cc1,3,6,-18,-1,.,1
Cc1ccc(NC(=S)/N=C(\N)Nc2nc(C)c3cc(C)ccc3n2)c(C)c1,3,51*,-7,3,-2,42*
CC(Oc1ccc(Cl)cc1Cl)C(=O)Nc1ccncc1 (centres undefined),56*,2,5,-4,52*,0
CCOc1cc(C)c(S(=O)(=O)Nc2ccc3cn[nH]c3c2)cc1C,3,40*,6,10,-2,5
SMILES,MT stabilizer,BaF3 parental,APP 5UTR inh,IEC-6 cytotox,b-catenin transl,Ba/F3 V617F tox
O=[N+]([O-])c1ccc(/C=N/N=C/c2ccc([N+](=O)[O-])o2)o1,3,-2,94*,5,4,3
O=C(O)c1nn(CCOc2cccc(Cl)c2)c(=O)c2ccccc12,4,7,-9,-7,1,1
COC(=O)C(Cc1cccc(C)n1)(c1ccccc1)c1ccccc1,.,.,.,3,.,.
CC(C)=CCCC(C)CN1CCC(N2CCC(C(=O)N3CCOCC3)CC2)CC1 (centres undefined),1,8,-6,4,0,-2
c1ccc(C[n+]2cccc3c4ccccc4ccc32)cc1,1,79*,2,3,1,97*
COc1ccc(/C=N/NC(=O)c2[nH]c3ccc(Br)cc3c2-c2ccccc2)c(C(=O)O)c1OC,.,0,.,0,1,-4
CCN(CC)c1nc(-c2cccc(OC)c2O)nc2ccccc12,4,4,52*,2,0,-2
CCOC(=O)C1(Cc2ccccc2C(F)(F)F)CCN(Cc2ccon2)CC1,.,5,.,4,0,0
CCc1nc(SCC(=O)Nc2cc(C)on2)c2c(C)c(C)sc2n1,5,2,-2,-2,0,-3
CC1=Nc2cc(C(=O)NCCCOC(C)C)ccc2Sc2ccc(C)cc21,12,71*,95*,84*,38,74*
O=C(OCCN1C(=O)c2cccc3c(N4CCOCC4)ccc(c23)C1=O)c1ccccc1Cl,14*,7,15,5,.,4
CCOc1ccc(S(=O)(=O)n2cnc3cc(C)c(C)cc32)cc1,6,50*,3,8,-2,40*
Cc1cc(C(=O)CSc2nc3ccccc3c(=O)n2C)c(C)n1CC1CCCO1 (centres undefined),4,69*,17,9,3,59*
C/C(=N\NC(=O)c1cc(-c2cccs2)nc2ccccc12)c1ccccn1,4,7,71*,2,-2,4
CCCOC(=O)C[N+](C)(C)CCOC1CC2CCC1(C)C2(C)C (centres undefined),.,46*,.,2,-1,30*
CCCCN(C(=O)CN1CCOCC1)c1c(N)n(CC(C)C)c(=O)[nH]c1=O,4,4,-10,-4,-2,-1
CC(=O)Cc1nsc(NC(=O)c2ccc(-c3ccc(Cl)cc3Cl)o2)n1,3,1,-9,2,.,-3
Cc1c(Cl)ccc2c(C(=O)NCCN3CCCCC3)cc(-c3ccccn3)nc12,9,10,-13,-5,-1,9
O=C(CN(Cc1ccccc1)C(=O)CNS(=O)(=O)c1ccc(F)cc1)NCc1ccco1,.,.,.,0,.,.
O=C(CC1CS(=O)(=O)CC1CC(=O)Nc1ccc2c(c1)OCCO2)Nc1ccc2c(c1)OCCO2 (centres undefined),3,0,-52,-2,0,-3
O=C1CC(c2ccccc2)c2cccc(F)c21 (centres undefined),.,.,.,-1,.,.
Cc1ccc(C(C)C)c(OCc2ccc(C(=O)N/N=C/c3ccc(O)c(O)c3)cc2)c1,4,78*,50*,8,.,39*

# From PubChem
